Compounds with a hit are over-represented: about 1.9% of the library has one in this group of screens.
NSD2 HMT inh: blocks human histone methyltransferase NSD2. O96028. NSD2 peptide methylation, AlphaScreen, 120 min. inhibition, % at 12.5 µM. hit rate 0.54% among 310,000; in the data active means inhibition above about 50%
MBD2 DNA inh: MBD2-methylated oligo binding inhibition; Q9UBB5; TR-FRET, MBD2 binding to methylated oligonucleotide; inhibition, % at 4.4 µM; hit rate 0.31% among 370,000; AID 686964; in the data active means inhibition above about 13%
LEDGF integ inh: blocks HIV-1 LEDGF/p75-dependent DNA integration | TR-FRET IN-LEDGF/p75 DNA integration, Eu/Cy5 | inhibition, % at 3.7 µM | hit rate 0.64% among 370,000 | AID 743269;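 active means inhibition above the screen-wide mean plus 3 SD, cut at about 13% in these data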;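 further: signal is the Cy5 over europium emission ratio at 671 and 618 nm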
TDP2 inh: blocks human TDP2 phosphodiesterase activity | O95551 | recombinant TDP2, T5PNP hydrolysis, p-nitrophenol absorbance 415 nm | inhibition, % at 12.8 µM | hit rate 0.34% among 370,000;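 active means inhibition above the mean of all tested compounds plus 3 SD, set per campaign, cut at about 25% in these data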
Target sequence (O95551 whole entry, looked up): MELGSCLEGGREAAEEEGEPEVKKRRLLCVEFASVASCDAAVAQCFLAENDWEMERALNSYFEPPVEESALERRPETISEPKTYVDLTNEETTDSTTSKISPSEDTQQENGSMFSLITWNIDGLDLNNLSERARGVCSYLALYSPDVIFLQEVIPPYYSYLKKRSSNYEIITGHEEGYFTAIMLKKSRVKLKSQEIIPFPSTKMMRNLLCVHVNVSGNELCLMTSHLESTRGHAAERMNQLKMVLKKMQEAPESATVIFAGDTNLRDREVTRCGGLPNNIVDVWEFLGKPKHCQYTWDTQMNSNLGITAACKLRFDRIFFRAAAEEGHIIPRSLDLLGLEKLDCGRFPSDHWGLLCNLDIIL
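Material: recombinant human TDP2; quantity: TDP2 enzyme at 120 nM final; medium: Tris-HCl pH 7.5 with MgCl2; compound: single concentration, 12.8 µM nominal, with 1% DMSO; incubation: 2 h enzyme incubation at 37 °C; signal: epi absorbance; measure: percent inhibition; benchmarks: high control without enzyme, low control DMSO plus TDP2; repeats: singlicate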
CASP6 VEID inh: caspase-6 (human) enzyme inhibition; P55212; purified caspase-6, Z-VEID-R110 cleavage fluorescence; inhibition, % at 12.5 µM; hit rate 0.53% among 350,000; AID 686996;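 active means mean inhibition across replicates at least about 35%, with every replicate also reaching that limit, limit read from the data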
Target sequence (P55212 24-179 limits assumed): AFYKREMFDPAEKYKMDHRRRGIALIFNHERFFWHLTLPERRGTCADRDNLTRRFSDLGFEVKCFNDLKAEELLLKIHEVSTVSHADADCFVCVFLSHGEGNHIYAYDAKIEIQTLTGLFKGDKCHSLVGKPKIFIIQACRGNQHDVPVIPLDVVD
Target sequence (P55212 194-293 limits assumed): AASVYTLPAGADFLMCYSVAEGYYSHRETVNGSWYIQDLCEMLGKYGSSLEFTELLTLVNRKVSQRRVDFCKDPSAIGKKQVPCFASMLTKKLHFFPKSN
UHRF1 binding: human UHRF1 methylated DNA binding inhibitors | Q96T88 | hit rate 0.75% among 370,000 | inhibition, % at 4.4 µM | UHRF1 binding to methylated oligo, TR-FRET; in the data active means inhibition above about 21%;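 further: UHRF1 SRA domain binding a hemimethylated CpG hairpin DNA probe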
IN multimer up: HIV-1 integrase multimerization activation, counter-screen; shares compounds with LEDGF integ inh; TR-FRET HIV-1 integrase multimerization, biochemical; activation, % at 7.7 µM; hit rate 17% among 2,000; in the data active means activation above about 8.9%
TR-FRET interf: TR-FRET optical interference, LEDGF/p75 integration counter-screen; TR-FRET optical interference counterscreen, HIV-1 IN multimerization; inhibition, % at 7.7 µM; 2,000 tested, under 10 active; shares compounds with LEDGF integ inh;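 active means inhibition above the mean over all tested compounds plus 3 SD, which no compound reached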
IN-LEDGF confirm: LEDGF/p75-dependent HIV-1 integration inhibition, confirmation. shares compounds with LEDGF integ inh. TR-FRET LEDGF/p75-dependent HIV-1 integration, biochemical. inhibition, % at 3.7 µM. hit rate 36% among 2,000; in the data active means inhibition above about 14%
Large screens that a line does not name were inactive (follow-up assays come after a bar, where shown).

CC1CN(C(=O)c2nn(C)cc2[N+](=O)[O-])CC(C)O1 (configuration not stated)	LEDGF integ inh 42.3 (no result: NSD2 HMT inh, CASP6 VEID inh) | IN multimer up inactive | TR-FRET interf inactive | IN-LEDGF confirm inactive
COc1ccc(COCC23N=C4SCc5ccccc5CN4[C@H](c4ccccc4O2)[C@H]3COC(=O)c2ccccc2)cc1	none (no result: NSD2 HMT inh, MBD2 DNA inh, LEDGF integ inh, TDP2 inh, UHRF1 binding)
O=C1c2c(O)cc(O)cc2O[C@@]12c1c(cc(O)c3c1O[C@H](c1ccc(O)cc1)[C@@H](O)C3)O[C@@H]2c1ccc(O)cc1	LEDGF integ inh 17.7, UHRF1 binding 23.9 (no result: NSD2 HMT inh, CASP6 VEID inh) | IN multimer up 13.3 | TR-FRET interf inactive | IN-LEDGF confirm 39.0
CCCc1nc2ccc(C)cn2c1Cc1ccc(C)cc1	LEDGF integ inh 13.9, UHRF1 binding 20.7 (no result: NSD2 HMT inh) | IN multimer up inactive | TR-FRET interf inactive | IN-LEDGF confirm inactive
O=C(c1cccc(F)c1)N1CCN(S(=O)(=O)c2ccccc2)CC1	none (no result: CASP6 VEID inh)
CCS(=O)(=O)Nc1ccc2c(c1)C(=O)N(C)[C@H]1CC[C@H](CC(=O)NCc3ccc(OC)cc3)O[C@@H]1CO2	none (no result: NSD2 HMT inh, MBD2 DNA inh, LEDGF integ inh, TDP2 inh, UHRF1 binding)
Oc1cc(CNC2CCCCC2)c(O)cc1CNC1CCCCC1	LEDGF integ inh 14 | IN multimer up inactive | TR-FRET interf inactive | IN-LEDGF confirm 24
Cc1[nH]n(-c2ccccc2)c(=O)c1C=NCCc1ccccc1	none
C[C@@H]1CN([C@@H](C)CO)C(=O)c2cc(/C=C/c3ccccc3)cnc2O[C@H]1CN(C)C(=O)NC1CCCCC1	none (no result: NSD2 HMT inh, MBD2 DNA inh, LEDGF integ inh, TDP2 inh, UHRF1 binding)
COc1ccc(CN(C)C[C@H]2Oc3ccc(NS(=O)(=O)c4ccc(Cl)cc4)cc3C(=O)N([C@H](C)CO)C[C@@H]2C)cc1	none (no result: NSD2 HMT inh, MBD2 DNA inh, LEDGF integ inh, TDP2 inh, UHRF1 binding)
O=C(Cn1cc(COc2ccc(Cl)c(Cl)c2)nn1)NS(=O)(=O)c1ccccc1C(F)(F)F	none
O=C(Cc1nnc(NC(=O)c2ccccc2)s1)N/N=C\c1ccc(O)c(O)c1	NSD2 HMT inh 68, LEDGF integ inh 16 | IN multimer up 35 | TR-FRET interf inactive | IN-LEDGF confirm 50
Cc1cc(O)c(CN(C)C)c2c1C(=O)/C(=C/c1ccco1)O2	LEDGF integ inh 26 | IN multimer up 11 | TR-FRET interf inactive | IN-LEDGF confirm 24
COc1ccccc1/C=C/C=c1\sc2nc(=O)c(Cc3ccccc3)nn2c1=O	none
O=C(C[C@H]1C[C@@H]2c3cc(NS(=O)(=O)c4ccc(F)cc4)ccc3O[C@@H]2[C@H](CO)O1)N1CCOCC1	none (no result: NSD2 HMT inh, MBD2 DNA inh, LEDGF integ inh, TDP2 inh, UHRF1 binding)
CC(C)C[C@@H](CN1CCC[C@H]1CN1C(=O)C(=O)NC[C@@H]1Cc1ccc(O)cc1)N1C[C@H](Cc2ccc(O)cc2)N(CCc2ccccc2)C(=O)C1=O	LEDGF integ inh 73.5 (no result: NSD2 HMT inh) | IN multimer up inactive | TR-FRET interf inactive | IN-LEDGF confirm inactive
C[C@@H]1CN([C@@H](C)CO)C(=O)c2cc(-c3cncnc3)cnc2O[C@H]1CN(C)C(=O)c1ccccc1F	none (no result: NSD2 HMT inh, MBD2 DNA inh, LEDGF integ inh, TDP2 inh, UHRF1 binding)
O=C1OC(Nc2cc(Br)cc3cccnc23)c2ccccc21 (configuration not stated)	NSD2 HMT inh 104, LEDGF integ inh 54, TDP2 inh 79, CASP6 VEID inh 40 | IN multimer up inactive | TR-FRET interf inactive | IN-LEDGF confirm 74
Cc1noc(C)c1NC(=O)N(C)C[C@@H]1Oc2ccc(NC(=O)CCCCCC(=O)Nc3ccccc3N)cc2CC(=O)N([C@@H](C)CO)C[C@@H]1C	none (no result: NSD2 HMT inh, MBD2 DNA inh, LEDGF integ inh, TDP2 inh, UHRF1 binding)
CCNC(=O)[C@@H]1[C@@H](CO)[C@@H]2Cn3c(ccc(-c4ccc(F)cc4)c3=O)[C@@H]2N1C	none (no result: NSD2 HMT inh, MBD2 DNA inh, LEDGF integ inh, TDP2 inh, UHRF1 binding)
C[C@@H]1CN([C@@H](C)CO)C(=O)c2cc(NS(=O)(=O)c3cn(C)cn3)ccc2O[C@H]1CN(C)S(=O)(=O)c1ccccc1	none (no result: NSD2 HMT inh, MBD2 DNA inh, LEDGF integ inh, TDP2 inh, UHRF1 binding)
COc1ccc2c(c1)O/C(=C\c1ccco1)C2=O	none
COC(=O)c1sc(N)c(C(=O)OC)c1COC(=O)[C@@H](NS(=O)(=O)c1cccc(Cl)c1)C(C)C	LEDGF integ inh 21 | IN multimer up inactive | TR-FRET interf inactive | IN-LEDGF confirm inactive
COc1ccc(-n2cnnc2SCC(=O)Nc2nc(C)c(Cl)cc2Cl)cc1	none (no result: CASP6 VEID inh)
CO[C@@H](CN(C)S(=O)(=O)c1cn(C)cn1)[C@@H](C)CN(C(=O)Nc1ccc(C(F)(F)F)cc1)[C@H](C)CO	none (no result: NSD2 HMT inh, MBD2 DNA inh, LEDGF integ inh, TDP2 inh, UHRF1 binding)
CCOC(=O)C1CCCN(Cc2ccccc2Cl)C1 (configuration not stated)	LEDGF integ inh 16 (no result: CASP6 VEID inh) | IN multimer up inactive | TR-FRET interf inactive | IN-LEDGF confirm inactive
Cc1ccccc1NC(=O)c1sc2nc3c(c(-c4ccco4)c2c1N)CCC3	LEDGF integ inh 46 (no result: CASP6 VEID inh) | IN multimer up inactive | TR-FRET interf inactive | IN-LEDGF confirm inactive
CO[C@@H]1CN(C)C(=O)c2cc(NC(C)=O)ccc2OC[C@@H](C)N(S(=O)(=O)c2cn(C)cn2)C[C@H]1C	none (no result: NSD2 HMT inh, MBD2 DNA inh, LEDGF integ inh, TDP2 inh, UHRF1 binding)
CCN(CC)C(=O)[C@H]1C[C@H](CC(=O)NCc2ccco2)C(=O)N2CCc3c([nH]c4cc(-c5ccco5)ccc34)[C@]12C	LEDGF integ inh 17 (no result: NSD2 HMT inh) | IN multimer up inactive | TR-FRET interf inactive | IN-LEDGF confirm inactive
CC(=O)NC(c1ccco1)c1cc(Cl)c2ccc(Cl)nc2c1O (configuration not stated)	LEDGF integ inh 44 (no result: NSD2 HMT inh, CASP6 VEID inh) | IN multimer up inactive | TR-FRET interf inactive | IN-LEDGF confirm inactive
C[C@@H]1CN([C@H](C)CO)C(=O)c2cc(N(C)C)ccc2O[C@H]1CN(C)Cc1ccc(C(F)(F)F)cc1	none (no result: NSD2 HMT inh, MBD2 DNA inh, LEDGF integ inh, TDP2 inh, UHRF1 binding)
COC(=O)C1=C(O)/C(=C\c2ccc(CNC(=O)C(=O)Nc3ccc(C)c(C)c3)o2)N=C1C	LEDGF integ inh 41.1 (no result: CASP6 VEID inh) | IN multimer up inactive | TR-FRET interf inactive | IN-LEDGF confirm inactive
CC(=O)NNc1nc(-c2ccccc2)c2cc(Br)ccc2n1	none (no result: CASP6 VEID inh)
Cc1nc2sc(C(c3ccco3)N3CCC(C)CC3)c(O)n2n1 (configuration not stated)	LEDGF integ inh 13 (no result: NSD2 HMT inh) | IN multimer up inactive | TR-FRET interf inactive | IN-LEDGF confirm inactive
CCCNC(=O)N1[C@H](CO)[C@H](c2ccccc2)[C@H]1CNC(=O)c1ccccc1	none (no result: NSD2 HMT inh, MBD2 DNA inh, LEDGF integ inh, TDP2 inh, UHRF1 binding)
O=C(NCc1ccccc1)C1Nc2ccc(OC(F)(F)F)cc2C2C=CCC12 (configuration not stated)	LEDGF integ inh 22 (no result: NSD2 HMT inh, CASP6 VEID inh) | IN multimer up inactive | TR-FRET interf inactive | IN-LEDGF confirm inactive
COc1ccc(CNC(=O)O[C@H]2CN(C(=O)OC(C)C)N(C(=O)OC(C)C)[C@@H]3CN(S(=O)(=O)c4ccc(C)cc4)C[C@]23O)cc1OC	none (no result: NSD2 HMT inh)
COc1c(-c2ccc(O)c(O)c2)oc2cc(O)cc(O)c2c1=O	LEDGF integ inh 16, CASP6 VEID inh 48 (no result: NSD2 HMT inh) | IN multimer up 9.3 | TR-FRET interf inactive | IN-LEDGF confirm 72
CN(Cc1ccccc1)S(=O)(=O)c1ccc(Cl)c(C(=O)OCC(N)=O)c1	none
Cc1cc(=O)[nH]c(SCC(=O)NCc2ccco2)n1	LEDGF integ inh 20 (no result: CASP6 VEID inh) | IN multimer up inactive | TR-FRET interf inactive | IN-LEDGF confirm 21
CCCn1c2ccccc2c2nnc(SCCN3CCOCC3)nc21	LEDGF integ inh 20, CASP6 VEID inh 43 | IN multimer up inactive | TR-FRET interf inactive | IN-LEDGF confirm inactive
